Measured values reported in ChEMBL document CHEMBL4699573, “Design, Synthesis, and Pharmacological Evaluation of Analogues Derived from the PLEV Tetrapeptide as Protein-Protein Interaction Modulators of Voltage-Gated Sodium Channel 1.6” (J Med Chem, 2020).
The source made the active and inactive calls. The calls are words filed in the database; no cut-off is given here. Starred links: 1 amine or outer side, 2 acyl side, 3 side chain; linkers in the order of their positions; H or OH if unused. Residues, ends and D or L forms follow the SMILES beside them. *: point of attachment. Adamantane1carbonyl = O=C(C12CC3CC(CC(C3)C1)C2)*; Benzenesulfonyl(4-F) = O=S(=O)(c1ccc(F)cc1)*; NH(1-Adamantyl) = C1C2CC3CC1CC(N*)(C2)C3; Piperazinyl(4-Me) = CN1CCN(*)CC1; Decanoyl = CCCCCCCCCC(=O)*; Morpholide = C1CN(*)CCO1; Cbz = O=C(OCc1ccccc1)*; NHcHex = C1CCC(N*)CC1; CO = O=C([*:1])[*:2]; Bz = O=C(c1ccccc1)*; X2 = C1O[C@@H]1CO*; OtBu = CC(C)(C)O*; NEt2 = CCN(CC)*

Experiments:
HEK293 [1] = assay: Modulation of recombinant human FGF141b (1 to 252 residues)-recombinant human Nav1.6 C-terminal tail (1763 to 1976 residues) protein-protein interaction expressed in HEK293 cells assessed as relative luminescence value at 50 uM measured at 2 mins interval for 20 mins by split-luciferase complementation assay relative to control; assay type: cell-based; conditions: time min 2-20
Method in brief: (§1)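 Double-stable HEK293 line expressing CLuc-FGF14 and CD4-Nav1.6-C-tail-NLuc, kept on G418 and puromycin. Cells seeded for 24 h, then given compound for 1 h in serum-free, phenol red-free DMEM/F12 with a final 0.5% DMSO: 50 μM for screening, 0.25–100 μM over eight concentrations for dose-response; n = 4. D-luciferin added and read every 2 min for 20 min at 37 °C. Peak luminescence expressed as percent of per-plate DMSO mean (n = 32). IC50 from four-parameter nonlinear fit. At least 3 experiments.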

[2] = Modulation of recombinant human FGF141b (1 to 252 residues)-recombinant human Nav1.6 C-terminal tail (1763 to 1976 residues) protein-protein interaction expressed in HEK293 cells measured at 2 mins interval for 20 mins by split-luciferase complementation assay; assay type: cell-based; method in brief: as §1
HEK293 [3] = assay: Modulation of recombinant human FGF141b (1 to 252 residues)-recombinant human Nav1.6 C-terminal tail (1763 to 1976 residues) protein-protein interaction expressed in HEK293 cells measured at 2 mins interval for 20 mins by split-luciferase complementation assay relative to control; assay type: cell-based; conditions: filed as modulator, time min 2-20; method in brief: as §1
HEK293 [4] = assay: Inhibition of full-length Photinus pyralis luciferase transfected in HEK293 cells at 25 uM incubated for 1 hrs by split-luciferase complementation assay; assay type: cell-based
Method in brief: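 HEK293 cells transfected with full-length Photinus pyralis luciferase, then treated 1 h with 25 μM compound (n = 4) or 0.5% DMSO (n = 32). Luminescence read after D-luciferin addition, as in the LCA, normalized to per-plate DMSO controls. One-way ANOVA with Dunnett's test.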

HEK293 [5] = assay: Cytotoxicity against HEK293 cells assessed as reduction in cell viability measured after 18 hrs by celltiter-blue assay; conditions: human, hek293, 18 h
[6] = target: T1, Sodium channel protein type 8 subunit alpha (Homo sapiens, UniProt Q9UQD0); assay: Binding affinity to human recombinant Nav1.6 C-terminal domain expressed in Escherichia coli BL21 assessed as dissociation rate constant by SPR analysis; conditions: filed as modulator
Method in brief: (§2)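 Biacore T100 runs with FGF14 (17,896 RU) or Nav1.6 C-tail (6,800 RU) amine-coupled on CM5 at pH 5.5. Compounds at 0.195–200 μM in PBS, 0.005% Tween-20, 2% DMSO; 50 μL/min at 25 °C. 120 s association, 150 s dissociation, DMSO calibration, blank subtraction. Rates from a Langmuir 1:1 fit; KD averages the kinetic and steady-state values. At least duplicate experiments.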
Target sequence in this assay (Q9UQD0 whole entry, looked up, the tested form may be a part): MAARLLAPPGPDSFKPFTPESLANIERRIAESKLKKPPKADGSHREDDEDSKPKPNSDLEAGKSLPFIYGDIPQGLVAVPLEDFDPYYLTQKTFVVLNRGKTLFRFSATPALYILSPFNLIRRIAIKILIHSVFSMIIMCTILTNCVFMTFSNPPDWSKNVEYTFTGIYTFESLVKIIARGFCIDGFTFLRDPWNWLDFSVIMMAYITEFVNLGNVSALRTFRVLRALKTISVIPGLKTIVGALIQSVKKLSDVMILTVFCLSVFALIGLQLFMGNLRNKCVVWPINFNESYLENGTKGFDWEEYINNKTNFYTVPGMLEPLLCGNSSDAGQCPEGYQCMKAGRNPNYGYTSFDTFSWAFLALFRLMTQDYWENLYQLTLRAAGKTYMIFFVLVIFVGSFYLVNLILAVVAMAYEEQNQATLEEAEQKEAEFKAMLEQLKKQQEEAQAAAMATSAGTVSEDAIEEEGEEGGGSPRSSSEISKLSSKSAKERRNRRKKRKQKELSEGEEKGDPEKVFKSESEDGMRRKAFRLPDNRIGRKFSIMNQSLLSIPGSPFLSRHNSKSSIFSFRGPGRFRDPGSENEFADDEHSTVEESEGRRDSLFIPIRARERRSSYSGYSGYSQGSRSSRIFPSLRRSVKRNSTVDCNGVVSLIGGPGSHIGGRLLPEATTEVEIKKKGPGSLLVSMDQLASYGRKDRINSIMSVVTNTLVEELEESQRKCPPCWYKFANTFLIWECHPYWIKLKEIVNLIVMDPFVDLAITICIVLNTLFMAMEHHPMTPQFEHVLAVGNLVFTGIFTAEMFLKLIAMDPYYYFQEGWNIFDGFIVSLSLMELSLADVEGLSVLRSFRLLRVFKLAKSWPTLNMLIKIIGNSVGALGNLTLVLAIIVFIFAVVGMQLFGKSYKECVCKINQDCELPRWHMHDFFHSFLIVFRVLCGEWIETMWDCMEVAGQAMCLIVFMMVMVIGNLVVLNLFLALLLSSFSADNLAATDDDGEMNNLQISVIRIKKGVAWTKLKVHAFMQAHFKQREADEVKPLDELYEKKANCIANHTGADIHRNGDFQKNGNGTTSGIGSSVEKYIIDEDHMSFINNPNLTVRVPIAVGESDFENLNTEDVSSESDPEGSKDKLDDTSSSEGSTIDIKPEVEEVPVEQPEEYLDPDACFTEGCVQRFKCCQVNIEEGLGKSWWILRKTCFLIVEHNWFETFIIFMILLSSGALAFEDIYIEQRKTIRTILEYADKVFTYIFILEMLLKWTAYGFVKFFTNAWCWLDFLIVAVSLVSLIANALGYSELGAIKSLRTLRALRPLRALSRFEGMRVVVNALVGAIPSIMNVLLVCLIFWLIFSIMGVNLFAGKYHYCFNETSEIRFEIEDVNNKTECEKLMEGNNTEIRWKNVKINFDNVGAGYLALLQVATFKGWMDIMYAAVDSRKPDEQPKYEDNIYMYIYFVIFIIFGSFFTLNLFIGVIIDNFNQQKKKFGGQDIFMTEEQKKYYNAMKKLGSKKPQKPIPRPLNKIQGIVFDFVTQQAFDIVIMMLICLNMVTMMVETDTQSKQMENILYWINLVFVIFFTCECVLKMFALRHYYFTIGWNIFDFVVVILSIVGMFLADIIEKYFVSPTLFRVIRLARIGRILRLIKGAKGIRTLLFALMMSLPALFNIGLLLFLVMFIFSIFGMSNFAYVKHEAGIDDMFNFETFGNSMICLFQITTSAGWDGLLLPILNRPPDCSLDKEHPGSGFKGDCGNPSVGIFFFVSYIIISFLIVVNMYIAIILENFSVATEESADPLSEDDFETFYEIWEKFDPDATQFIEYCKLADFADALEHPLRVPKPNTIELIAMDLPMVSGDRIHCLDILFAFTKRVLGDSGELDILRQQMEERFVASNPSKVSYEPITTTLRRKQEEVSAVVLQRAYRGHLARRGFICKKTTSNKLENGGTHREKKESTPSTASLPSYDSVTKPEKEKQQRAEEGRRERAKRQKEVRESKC

[7] = target: T1, Sodium channel protein type 8 subunit alpha; assay: Binding affinity to human recombinant Nav1.6 C-terminal domain expressed in Escherichia coli BL21 assessed as association rate constant by SPR analysis; conditions: filed as modulator; method in brief: as §2
Target sequence in this assay (Q9UQD0 whole entry, looked up, the tested form may be a part): as above

[8] = target: T2, Fibroblast growth factor 14 (Homo sapiens) (UniProt Q92915); assay: Binding affinity to human recombinant FGF14 expressed in Escherichia coli BL21 assessed as association rate constant by SPR analysis; conditions: filed as modulator; method in brief: as §2
T2 sequence (whole entry): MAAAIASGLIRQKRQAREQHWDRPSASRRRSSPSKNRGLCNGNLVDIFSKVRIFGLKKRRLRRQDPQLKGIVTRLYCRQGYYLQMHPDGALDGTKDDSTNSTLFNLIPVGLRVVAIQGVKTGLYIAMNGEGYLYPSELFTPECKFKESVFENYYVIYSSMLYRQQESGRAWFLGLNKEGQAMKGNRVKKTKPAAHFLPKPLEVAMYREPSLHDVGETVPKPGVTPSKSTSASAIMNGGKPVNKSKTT

[9] = target: T1, Sodium channel protein type 8 subunit alpha; assay: Binding affinity to human recombinant Nav1.6 C-terminal domain expressed in Escherichia coli BL21 assessed as dissociation constant by SPR analysis; method in brief: as §2
Target sequence in this assay (Q9UQD0 whole entry, the tested form may be a part): as the sequence (Q9UQD0 whole entry, looked up, the tested form may be a part) above

[10] = target: T3, Fibroblast growth factor 14 (Homo sapiens, UniProt Q92915); assay: Binding affinity to human recombinant FGF14 expressed in Escherichia coli BL21 assessed as dissociation constant by SPR analysis; method in brief: as §2
T3 sequence (Q92915 whole entry): T2 sequence (whole entry)

[11] = target: T2, Fibroblast growth factor 14 (Homo sapiens); assay: Binding affinity to human recombinant FGF14 expressed in Escherichia coli BL21 assessed as dissociation rate constant by SPR analysis; conditions: filed as modulator; method in brief: as §2

Work on `CCCCCCCCCC(=O)N1CCC[C@H]1C(=O)N[C@@H](CC(C)C)C(=O)N[C@@H](CCC(=O)OC(C)(C)C)C(=O)N[C@H](C(N)=O)C(C)C` (Decanoyl-PLE(OtBu)V-NH2) yielded an Activity (HEK293 [1]) of 114%.

Compound `COC(=O)[C@@H](NC(=O)[C@H](CCC(=O)OC(C)(C)C)NC(=O)[C@H](CC(C)C)NC(=O)[C@@H]1CCCN1C(C)=O)C(C)C` (Ac-PLE(OtBu)V-OMe) has an Activity (HEK293 [1]) of 95%.

`CC(C)C[C@H](NC(=O)[C@@H]1CCCN1C(=O)OCc1ccccc1)C(=O)N[C@@H](CCC(=O)OC(C)(C)C)C(=O)N[C@H](C(=O)N1CCOCC1)C(C)C` (Cbz-PLE(OtBu)V-Morpholide) showed an Activity (HEK293 [1]) of 72%.

For `CC(C)C[C@H](NC(=O)[C@@H]1CCCN1C(=O)C12CC3CC(CC(C3)C1)C2)C(=O)N[C@@H](CCC(=O)OC(C)(C)C)C(=O)N[C@H](C(=O)OC[C@@H]1CO1)C(C)C` (Adamantane1carbonyl-PLE(OtBu)V-X2), the IC50 [2] was 25.1 µM, the Efficacy (HEK293 [3]) was 91.4% and the inhibition (HEK293 [4]) was “inactive”. For the same compound, the Activity (HEK293 [5]) was “Non-Toxic” and the Activity (HEK293 [1]; filed as modulator) was 13.1%.

For `CCOC(=O)[C@@H](NC(=O)[C@H](CCC(=O)OC(C)(C)C)NC(=O)[C@H](CC(C)C)NC(=O)[C@@H]1CCCN1C(=O)C12CC3CC(CC(C3)C1)C2)C(C)C` (Adamantane1carbonyl-PLE(OtBu)V-OEt), the IC50 [2] was 13.3 µM, the K [6] was 1.22 10^-2/s and the Efficacy (HEK293 [3]) was 82.3%. The K [7] was 2.64 10^3/M/s, the K [8] was 2.17 10^2/M/s and the Kd [9] was 67.3 µM. For the same compound, the Kd [10] was 9.47 µM and the K [11] was 2.05 10^-2/s.

In the case of `CC(C)C[C@H](NC(=O)[C@@H]1CCCN1C(=O)NC12CC3CC(CC(C3)C1)C2)C(=O)N[C@@H](CCC(=O)OC(C)(C)C)C(=O)N[C@H](C(N)=O)C(C)C` ({NH(1-Adamantyl)-CO}-PLE(OtBu)V-NH2), the Activity (HEK293 [1]) is reported as 83.5%.

Work on `CCN(CC)C(=O)[C@@H](NC(=O)[C@H](CCC(=O)OC(C)(C)C)NC(=O)[C@H](CC(C)C)NC(=O)[C@@H]1CCCN1C(=O)OCc1ccccc1)C(C)C` (Cbz-PLE(OtBu)V-NEt2) yielded an Activity (HEK293 [1]) of 92.3%.

Compound `CC(C)C[C@H](NC(=O)[C@@H]1CCCN1C(=O)OCc1ccccc1)C(=O)N[C@@H](CCC(=O)OC(C)(C)C)C(=O)N[C@H](C(=O)N1CCN(C)CC1)C(C)C` (Cbz-PLE(OtBu)V-{Piperazinyl(4-Me)}) has an Activity (HEK293 [1]) of 54.2%.

`CC(C)C[C@H](NC(=O)[C@@H]1CCCN1S(=O)(=O)c1ccc(F)cc1)C(=O)N[C@@H](CCC(=O)OC(C)(C)C)C(=O)N[C@H](C(N)=O)C(C)C` ({Benzenesulfonyl(4-F)}-PLE(OtBu)V-NH2) gave an Activity (HEK293 [1]) of 86.4%.

`CC(C)C[C@H](NC(=O)[C@@H]1CCCN1C(=O)OCc1ccccc1)C(=O)N[C@@H](CCC(=O)OC(C)(C)C)C(=O)N[C@H](C(=O)NC1CCCCC1)C(C)C` (Cbz-PLE(OtBu)V-NHcHex) gave an Activity (HEK293 [1]) of 117%.

Compound `CC(C)C[C@H](NC(=O)[C@@H]1CCCN1C(=O)c1ccccc1)C(=O)N[C@@H](CCC(=O)OC(C)(C)C)C(=O)N[C@H](C(N)=O)C(C)C` (Bz-PLE(OtBu)V-NH2) has an Activity (HEK293 [1]) of 105%.

For `CC(C)C[C@H](NC(=O)[C@@H]1CCCN1C(=O)C12CC3CC(CC(C3)C1)C2)C(=O)N[C@@H](CCC(=O)OC(C)(C)C)C(=O)N[C@H](C(N)=O)C(C)C` (Adamantane1carbonyl-PLE(OtBu)V-NH2), the IC50 [2] was 49 µM, the Efficacy (HEK293 [3]) was 82.1% and the inhibition (HEK293 [4]) was “inactive”. For the same compound, the Activity (HEK293 [5]) was “Non-Toxic” and the Activity (HEK293 [1]) was 68.7%.

Compound `CC(C)C[C@H](NC(=O)[C@@H]1CCCN1C(=O)OCc1ccccc1)C(=O)N[C@@H](CCC(=O)OC(C)(C)C)C(=O)N[C@H](C(N)=O)C(C)C` (Cbz-PLE(OtBu)V-NH2) has an Activity (HEK293 [1]) of 112%.
